Screening data: PubChem, several laboratories
Most compounds without a hit are left out; they make up all but 2.1% or so of the library.
Ins promoter up: MIN6 insulin promoter up-regulation. MIN6 insulin promoter-GFP reporter, high-content imaging; active compounds read high. z-score at 5 µM. 0.3% of 190,000 active. AID 1625;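 active means z-score above 3 at 5 µM with at least 500 cells counted in the well; inconclusive means wells under 500 cells, flagged as cytotoxic or low count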
Autophagy mod: autophagy modulation, high-content screen | AID 463193 | 0.98% of 190,000 active | MEF GFP-LC3 puncta imaging; test concentration mostly 10 µM | calls only at 10 µM (by protocol);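 active means percentage of spot-positive cells more than 3 SD above its plate mean, without a fluorescence outlier flag or 80% toxicity; inconclusive means no clear call, values can overlap the other calls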;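 further: spot-positive cell cutoff set from DMSO-treated cells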
RBBP9 inh: blocks human serine hydrolase RBBP9; O75884; recombinant RBBP9, FP-Rh probe fluorescence polarization; inhibition, % at 7.94 µM; 0.2% of 220,000 active; AID 1515;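 active means inhibition above the campaign mean of all tested compounds plus 3 SD, cut at about 14% in these data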;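 further: plate controls were DMSO wells with RBBP9 for no effect and wells lacking RBBP9 protein for full effect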
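Measured by – fluorescence polarization · Test system – RBBP9 protein · Input – 2.5 µM RBBP9 dispensing solution, before mixing · Measure – percent inhibition from mP, scaled between DMSO and no-protein wells · Benchmarks – DMSO-treated enzyme wells and wells lacking RBBP9 · Times – preincubation 30 min plus labeling 45 min at 25 °C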
INS promoter inh: TRM-6 insulin promoter activity inhibition; TRM-6 cells (human fetal islet line), insulin promoter-eGFP reporter, imaging; reporter expression induced with tamoxifen; inhibition, % at 2 µM; 0.9% of 130,000 active; AID 1273;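 active means inhibition above the mean plus 3 SD, with well images judged a real hit on visual review, cut at about 60% in these data, passing the limit was not always enough; inconclusive means inhibition over the cutoff but images rejected on review; inactive means inhibition not above the cutoff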
PKD1 inh: PKD1 (human) kinase inhibition | 0.056% of 200,000 active | AID 797 | PKD1 kinase fluorescence polarization assay | inhibition, % (test concentration not listed) | Q15139; in the data active means inhibition above about 50%
Target sequence (Q15139 whole entry, looked up): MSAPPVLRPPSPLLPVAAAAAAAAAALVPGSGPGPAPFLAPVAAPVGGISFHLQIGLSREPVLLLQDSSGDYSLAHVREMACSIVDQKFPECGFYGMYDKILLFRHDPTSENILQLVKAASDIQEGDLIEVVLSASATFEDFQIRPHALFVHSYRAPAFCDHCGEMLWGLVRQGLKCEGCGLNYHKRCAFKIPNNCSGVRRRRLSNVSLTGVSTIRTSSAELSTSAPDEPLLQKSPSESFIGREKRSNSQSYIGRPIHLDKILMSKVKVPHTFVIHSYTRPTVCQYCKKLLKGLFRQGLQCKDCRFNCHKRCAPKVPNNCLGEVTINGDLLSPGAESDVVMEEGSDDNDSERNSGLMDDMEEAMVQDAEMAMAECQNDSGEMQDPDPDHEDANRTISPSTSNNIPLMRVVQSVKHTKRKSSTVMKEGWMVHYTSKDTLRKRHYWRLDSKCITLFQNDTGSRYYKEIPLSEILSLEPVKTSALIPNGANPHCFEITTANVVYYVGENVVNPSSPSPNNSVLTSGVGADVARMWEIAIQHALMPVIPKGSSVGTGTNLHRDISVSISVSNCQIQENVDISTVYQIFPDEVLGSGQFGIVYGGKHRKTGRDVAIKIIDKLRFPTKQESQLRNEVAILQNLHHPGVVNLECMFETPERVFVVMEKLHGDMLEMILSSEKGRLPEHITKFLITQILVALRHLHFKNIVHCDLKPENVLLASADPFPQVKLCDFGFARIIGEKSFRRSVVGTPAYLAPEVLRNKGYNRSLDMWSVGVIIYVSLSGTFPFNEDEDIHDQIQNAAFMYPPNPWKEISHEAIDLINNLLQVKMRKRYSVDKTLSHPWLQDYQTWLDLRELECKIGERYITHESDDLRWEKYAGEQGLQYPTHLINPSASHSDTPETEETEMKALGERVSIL
Arbovirus anti: antivirals against arbovirus infection; arbovirus infection cell-based antiviral screen; inhibition, % at 10 µM; 0.37% of 200,000 active; in the data active means inhibition above about 30%
An asterisk follows results filed as active; i = inactive; ? = inconclusive; / = not tested or not shown; + = active, no number.

SMILES	Ins promoter up	Autophagy mod	RBBP9 inh	INS promoter inh	PKD1 inh	Arbovirus anti
Cc1ccc(C(=O)C2CCNCC2)cc1	0.77	i	2.3	19.4	15.1	9.6
C=CCSc1nnc2c(n1)OC(c1cccnc1)N(C(C)=O)c1ccccc1-2 (stereo not given)	-0.17	i	-2.7	/	-1.9	5.2
O=C(O)c1cccc(COCC(F)(F)C(F)F)c1	-0.36	+	8.0	65.0	9.8	6.1
c1ccc(CNc2nc(-c3cccs3)nc3ccccc23)nc1	0.56	i	-1.5	91.7*	-0.6	3.6
Cc1cc(NC(=O)c2ccc3c(c2)OCO3)no1	-1.13	i	5.8	84.8*	-5.6	-0.1
Cc1ccc(-n2cc(-c3ccccc3)c3c(N4CCOCC4)ncnc32)cc1	-1.42	+	-7.3	8.3	-4.7	-33.7
O=C(Nc1ccc(CN2CCOCC2)cc1)c1cc2ccccn2n1	/	/	0.3	/	-2.4	10.8
N#CC1=C(SCC(=O)NCc2ccccc2)NC(=O)CC1c1ccco1 (stereo not given)	-0.85	i	-0.4	-38.7	-13.2	-4.7
Cc1ccc(SCC2=NN(c3nc(C)cc(C)n3)C(=O)C2)cc1	0.03	i	-12.9	66.7*	-1.4	-2.3
CCn1c(=O)cc(OCC(=O)O)c2ccccc21	0.7	i	2.1	/	-10.6	5.2
Cc1nc2ccccc2n1CC(=O)OCC(=O)Nc1ccc2c(c1)OCCO2	-0.32	i	-6.9	41.9	-7.7	0.9
CCCOc1ccc(C2/C(=C(\O)c3c(C)[nH]c(C(=O)OC)c3C)C(=O)C(=O)N2CCN(C)C)cc1 (stereo not given)	/	i	2.8	84.6*	0.1	-6.1
C/C(=N\NC(=O)CC1(C)OCCO1)c1cccs1	0.36	+	-3.1	35.7	-2.2	5.6
CC(C)c1nnc(NC(=O)C2CCCCC2)s1	-0.45	/	2.6	/	-16.4	6.3
COC(=O)c1[nH]c2c(c1C)C(=O)CC(c1cccs1)C2 (stereo not given)	-2.11	+	-12.1	-206.7	-1.3	-15.0
CCCCn1c(N)c(NCCC(C)C)c(=O)[nH]c1=O	-0.16	i	-4.9	82.1*	-19.2	-7.6
C[C@H](N=C1NS(=O)(=O)c2ccccc21)C(=O)OCc1cc([N+](=O)[O-])cc2c1OCOC2	-0.68	/	0.9	/	/	/
CCc1ccccc1OCCOc1ccc(C)cc1OC	-0.32	i	5.9	19.2	7.0	5.6
Cc1ccc(S(=O)(=O)NC(=NCC(=O)O)c2ccc(F)cc2)cc1	/	i	-9.9	-46.1	-4.9	-1.0
CCN(CC)CCNC(=O)c1cc2c(-c3ccc(Cl)cc3)nn(C)c2s1	0.44	+	-11.5	/	-9.4	-27.3
COc1ccc(CN2C(=O)c3ccccc3C2C(=O)NCc2cccnc2)c(OC)c1 (stereo not given)	-0.11	+	-10.6	16.1	-13.8	5.3
CC(=O)c1ccc(NC(=O)c2noc3c2CCCCC3)cc1	0.71	i	0.8	-10.0	3.0	-0.8
CCOC(=O)c1c(C)c(C(=O)N2CCN(c3cccc(Cl)c3)CC2)c(C)n1C	-0.26	i	-5.0	/	11.6	-11.3
Cc1ccc(NC(=O)COC(=O)CN2C(=O)COc3ccccc32)cc1	0.06	i	-5.5	16.7	2.2	0.6
CNC(=O)C(=O)NCC1OCCCN1S(=O)(=O)c1cccs1 (stereo not given)	0.35	i	-5.0	3.6	-11.8	10.0
SMILES	Ins promoter up	Autophagy mod	RBBP9 inh	INS promoter inh	PKD1 inh	Arbovirus anti
Cc1ccc(CNC(=O)CCc2nc(-c3cccs3)no2)cc1	0.07	i	-9.7	/	-6.9	-5.1
CCN1c2ccccc2NC2C1C(C(C)=O)C(=O)N2c1ccc(Cl)cc1 (stereo not given)	/	+	-2.7	-133.3	-44.4	11.0
N#CCN1CCN(CCC(=O)Nc2ccc(OCc3ccccc3)cc2)CC1	-1.13	i	3.6	37.9	-1.6	-8.7
COCCOC(=O)c1[nH]c2c(c1C)C(=O)CC(c1ccc(F)cc1)C2 (stereo not given)	-0.18	i	-7.2	/	-6.8	-27.6
N/C(=N\OC(=O)Cc1ccc(-c2ccccc2)cc1)c1ccccn1	/	i	-2.0	43.8	2.9	0.3
CC(C)C(=O)N1CCN(c2ccc(NC(=O)c3ccc([N+](=O)[O-])o3)cc2)CC1	0.46	+	-5.8	/	-5.3	-36.0
Cn1cc(Cl)c(C(=O)Nc2nc3ccc(Cl)cc3s2)n1	-0.46	i	-12.0	-11.6	2.9	-1.4
Cc1cc(C)n2[nH]c(=O)c(N=Nc3ccccc3)c2n1	1.05	i	-0.7	3.3	-2.3	-0.4
CCC(C)Sc1nc2c(c(=O)[nH]1)C(c1cccs1)C1=C(CCCC1=O)N2 (stereo not given)	-0.11	i	-0.6	-44.4	-4.2	32.9*
Fc1ccccc1-c1nc2ccccc2[nH]1	-0.01	i	-7.1	/	-3.4	-11.4
CCCCNC(=O)CCCn1c(=O)[nH]c2ccc(Br)cc2c1=O	-0.45	i	0.2	/	10.5	-0.1
COc1ccc(NC(=O)CSC2=C(C#N)C(c3ccco3)C3=C(CCCC3=O)N2)c(OC)c1 (stereo not given)	1.86	i	-4.6	17.2	-8.2	2.6
Cc1onc(-c2ccccc2Cl)c1C(=O)Nc1cccc(-c2nc3ncccn3c2C)c1	-1.76	i	-11.9	81.8*	-0.1	-4.2
Cc1ccn2cc(-c3ccc(S(=O)(=O)N4CCOCC4)cc3)nc2c1	/	/	/	/	/	6.5
C/C(=N\NC(=O)c1ccc(NS(=O)(=O)c2cccs2)cc1)c1ccc(C(C)(C)C)cc1	0.5	i	-9.3	/	-4.6	-16.3
CCCCN(C)CC(O)Cn1cc(/C=C/C(=O)c2cccs2)c2ccccc21 (stereo not given)	4.79*	i	-3.2	-230.0	-2.7	-29.5
CCC(C)(NC(=O)c1ccccn1)C(=O)NC1CCCC1 (stereo not given)	0.24	i	-0.4	/	-2.7	0.3
Cc1ccc(C2C(=O)N(C3CCC(C)CC3)CC(=O)N2C2CCCC2)cc1 (stereo not given)	/	i	1.3	67.7*	5.3	-5.7
Cc1cc(N/N=C/c2ccc(O)cc2O)nc(-c2ccccc2O)n1	0.02	+	2.4	44.0	-2.4	-29.2
O=C(NCCCn1ccnc1)c1ccc(N2CCCCCC2)c([N+](=O)[O-])c1	0.09	i	-5.7	/	-2.7	-0.7
COC(=O)CSC1=C(C#N)C(c2ccccc2)CC(=O)N1 (stereo not given)	0.44	i	-9.9	-9.1	3.0	-18.3
Cc1cc(C)c(S(=O)(=O)Nn2cnnc2)c(C)c1	0.85	i	0.0	57.1	3.7	-2.7
Cc1ccc(S(=O)(=O)Nc2ccccc2-c2ccccc2)cc1	-0.01	+	-19.2	-132.3	14.6	-13.2
COc1ccc(-c2cn3c(C)c(C(=O)NC(C)C)sc3n2)cc1	/	i	-9.8	0.0	-0.1	-2.2
Cc1ccc(-c2cc(N)n(-c3ccccc3)n2)cc1	5.28*	i	-4.9	18.6	-6.5	6.1
